Columns and labels:
Mus musculus [1] = species: Mus musculus; assay: Number of tumor-free survivors in a group of five mice; type: functional
Outline: (§1)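 Human MX-1 breast tumor fragments (30–40 mg) from in vivo passage implanted subcutaneously in the axillary region. Dosing ip as a suspension in aqueous hydroxypropyl cellulose, once daily for 5 days, beginning when tumors reached about 300 mg. Groups of five mice. Tumors caliper-measured in two dimensions twice weekly and converted to mass. Study ended when control tumors reached 1 g.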

Mus musculus [2] = species: Mus musculus; assay: Tumor growth delay in comparison vehicle-treated control, difference in the median time poststaging for tumors of the treated (T) group to double twice in mass compared to the median of the control (C) group ce; type: functional
Outline: (§2)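 MX-1 human breast tumor (NCI repository), fragments of 30–40 mg from in vivo passage implanted subcutaneously in the axillary region. Groups of five mice dosed ip for 5 days once tumors reached about 300 mg, with compound as a suspension in aqueous hydroxypropyl cellulose. Tumors were caliper-measured in two dimensions twice weekly and converted to mass. Growth delay T−C was the difference in median time to two doublings versus vehicle controls. Regressions and tumor-free survivors were also recorded. The study ended when controls reached 1 g.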

Mus musculus [3] = assay: In vivo optimal (ip) dosage (<LD10) against subcutaneously implanted human mammary tumor xenograft MX-1 on a five-successive day schedule in Athymic NCr-nu/nu mice; type: functional; outline: as §1
Mus musculus [4] = assay: In vivo optimal (ip) dosage (<LD10) against subcutaneously implanted human mammary tumor xenograft MX-1 on a five-successive day schedule in Athymic NCr-nu/nu mice; Toxic; type: functional, organism-based; outline: as §2

Compound | Tumor-free (Mus musculus [1]) [survivors/total] | T-C (Mus musculus [2]) [days] | Optimal dosage (Mus musculus [3]) [mg kg-1 dose-1 day-1] | Optimal dosage (Mus musculus [4])
CCOc1nc(C(Cl)(Cl)Cl)c(Cl)c(O)c1Cl | 0 | 5.2 | 60 | 
COc1c(Cl)c(C(Cl)(Cl)Cl)nc(C(Cl)(Cl)Cl)c1Cl | 0 | -0.8 | 135 | 
CCOc1nc(C(Cl)(Cl)Cl)c(Cl)c(OC)c1Cl | 2 | >38.6 | 200 | 
COc1nc(C(Cl)(Cl)Cl)c(Cl)c(OC)c1Cl [PENCLOMEDINE] | 5 | >49 | 90 | 
FC(F)(F)COc1nc(C(Cl)(Cl)Cl)c(Cl)c(OCC(F)(F)F)c1Cl | 0 | 0.4 | 135 | 
CCOc1nc(C(Cl)(Cl)Cl)c(Cl)c(OCC)c1Cl | 4 | >41 | 135 | 
CCCCOc1nc(C(Cl)(Cl)Cl)c(Cl)c(OCCCC)c1Cl | 0 | -0.6 | 135 | 
CCCCOc1nc(C(Cl)(Cl)Cl)c(Cl)c(OC)c1Cl | 0 | -0.8 | 135 | 
CCOc1nc(C(Cl)(Cl)Cl)c(Cl)c(OC(=O)COC)c1Cl | 0 | 17.8 | 135 | 
CCCCOc1c(Cl)c(OC)nc(C(Cl)(Cl)Cl)c1Cl | 1 | 20.5 | 90 | 
COc1nc(C(Cl)(Cl)Cl)c(Cl)c(OC(C)=O)c1Cl | 5 | >41 | 90 | 
Oc1nc(C(Cl)(Cl)Cl)c(Cl)c(O)c1Cl | 0 | -0.5 | 40 | 
COc1nc(C(Cl)(Cl)Cl)c(Cl)c(O)c1Cl | 3 | >37.2 | 90 | 
COc1c(Cl)c(OCC(F)(F)F)nc(C(Cl)(Cl)Cl)c1Cl | 0 | 1.2 | 90 | 
CCCCOc1nc(C(Cl)(Cl)Cl)c(Cl)c(O)c1Cl | 0 | -0.9 | 135 | 
COc1c(Cl)c(Oc2ccccc2)nc(C(Cl)(Cl)Cl)c1Cl | 0 | 2.3 | 135 | 
CCOc1c(Cl)c(OC)nc(C(Cl)(Cl)Cl)c1Cl | 5 | >42.7 | 90 | 
CCOc1nc(C(Cl)(Cl)Cl)c(Cl)c(OC(C)=O)c1Cl | 0 | 1.4 | 90 | 
CC(C)Oc1nc(C(Cl)(Cl)Cl)c(Cl)c(OC(C)C)c1Cl | 0 | -0.7 | 135 | 
Oc1c(Cl)c(Cl)nc(C(Cl)(Cl)Cl)c1Cl | 0 | 2 | 50 | 
COc1nc(C(Cl)(Cl)Cl)c(Cl)c(OC(C)C)c1Cl | 2 | >35.2 | 60 | 
COc1c(Cl)c(Cl)nc(C(Cl)(Cl)Cl)c1Cl | 0 | 4.3 | 50 | 
COc1c(Cl)c(O)nc(C(Cl)(Cl)Cl)c1Cl | 0 | 0.8 | 135 | 
COc1nc(C(Cl)(Cl)Cl)c(Cl)c(Cl)c1Cl | 0 | -1.4 | 135 | 
Clc1c(Oc2ccccc2)nc(C(Cl)(Cl)Cl)c(Cl)c1Oc1ccccc1 | 0 | 0.2 | 135 | 
CC(=O)Oc1c(Cl)c(Cl)nc(C(Cl)(Cl)Cl)c1Cl |  |  |  | Toxic
Oc1c(Cl)c(OCC(F)(F)F)nc(C(Cl)(Cl)Cl)c1Cl | 0 | -0.2 | 90 | 
CCCOc1c(Cl)c(OC)nc(C(Cl)(Cl)Cl)c1Cl | 0 | 5.4 | 60 | 
CC(=O)Oc1nc(C(Cl)(Cl)Cl)c(Cl)c(OC(C)=O)c1Cl | 0 | -0.5 | 40 | 

Reference: ChEMBL document CHEMBL1135732, “Synthesis and antitumor activity of several new analogues of penclomedine and its metabolites” (2002)
